Experimental data as given in ChEMBL document CHEMBL1165943, “Design and synthesis of new anticancer pyrimidines with multiple-kinase inhibitory effect” (Bioorg Med Chem, 2010).

How the values were obtained:
NCI-H460 = test: Cytotoxicity against human NCI-H460 cells assessed as cell growth at 0.01 uM after 48 hrs by sulforhodamine B assay; assay type: functional; conditions: NCI-H460, 48 h, read-out: Activity
DU-145 = test: Cytotoxicity against human DU145 cells assessed as cell growth at 100 nM after 48 hrs by sulforhodamine B assay; assay type: functional; conditions: DU-145, 48 h, read-out: Activity
M14 = test: Growth inhibition of human M14 cells after 48 hrs by sulforhodamine B assay; assay type: functional, cell-based; conditions: for CC50: read-out: LC50 (the source's name)
Procedure, shortened: (§1)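 Cells grown in RPMI 1640 with 5% FBS and 2 mM L-glutamine, seeded at 5,000–40,000 cells/well according to doubling time. After 24 h, time-zero plates are TCA-fixed. Five concentrations (10-fold or ½log dilutions, DMSO stocks) are applied for 48 h at 37 °C, 5% CO₂. Cells are TCA-fixed, SRB-stained and read at 515 nm. IC₅₀ is taken from [(Ti−Tz)/(C−Tz)]×100 = 50.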

EKVX [1] = test: Cytotoxicity against human EKVX cells assessed as cell growth at 10 uM after 48 hrs by sulforhodamine B assay; assay type: functional; conditions: read-out: Activity
U-251 = test: Cytotoxicity against human U251 cells assessed as cell growth at 0.001 uM after 48 hrs by sulforhodamine B assay; assay type: functional; conditions: U-251, 48 h, read-out: Activity
UACC-257 = test: Cytotoxicity against human UACC257 cells assessed as cell growth at 0.001 uM after 48 hrs by sulforhodamine B assay; assay type: functional; conditions: UACC-257, 48 h, read-out: Activity
OVCAR-4 [2] = test: Cytotoxicity against human OVCAR4 cells assessed as cell growth at 10 uM after 48 hrs by sulforhodamine B assay; assay type: functional; conditions: OVCAR-4, 48 h, read-out: Activity
OVCAR-4 [3] = test: Cytotoxicity against human OVCAR4 cells assessed as cell growth at 100 nM after 48 hrs by sulforhodamine B assay; assay type: functional; conditions: OVCAR-4, 48 h, read-out: Activity
EKVX [4] = test: Cytotoxicity against human EKVX cells assessed as cell growth at 1 uM after 48 hrs by sulforhodamine B assay; assay type: functional; conditions: read-out: Activity
UACC-62 = test: Cytotoxicity against human UACC62 cells assessed as cell growth at 0.001 uM after 48 hrs by sulforhodamine B assay; assay type: functional; conditions: UACC-62, 48 h, read-out: Activity
SK-MEL-5 [5] = test: Cytotoxicity against human SK-MEL-5 cells assessed as cell growth at 1 uM after 48 hrs by sulforhodamine B assay; assay type: functional; conditions: SK-MEL-5, 48 h, read-out: Activity
HCT-15 = test: Cytotoxicity against human HCT15 cells assessed as cell growth at 10 uM after 48 hrs by sulforhodamine B assay; assay type: functional; conditions: HCT-15, 48 h, read-out: Activity
COLO 205 = test: Cytotoxicity against human COLO205 cells assessed as cell growth at 0.001 uM after 48 hrs by sulforhodamine B assay; assay type: functional; conditions: COLO 205, 48 h, read-out: Activity
Procedure, shortened: (§2)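 Cells grown in RPMI 1640 with 5% FBS and 2 mM L-glutamine, seeded at 5,000–40,000 cells/well by doubling time. Time-zero plates TCA-fixed after 24 h. Five concentrations (10-fold or half-log dilutions from DMSO stock) added; 48 h at 37 °C, 5% CO2. Cold TCA fixation (final 10%, 60 min, 4 °C), 0.4% SRB stain, dye solubilized in 10 mM trizma base, A515.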

MDA-MB-468 = test: Cytotoxicity against human MDA-MB-468 cells assessed as cell growth at 0.01 uM after 48 hrs by sulforhodamine B assay; assay type: functional; conditions: MDA-MB-468, 48 h, read-out: Activity
786-0 = test: Cytotoxicity against human 786-0 cells assessed as cell growth at 1 uM after 48 hrs by sulforhodamine B assay; assay type: functional; conditions: 786-0, 48 h, read-out: Activity; procedure, shortened: as §2
OVCAR-4 [6] = test: Growth inhibition of human OVCAR4 cells after 48 hrs by sulforhodamine B assay; assay type: functional, cell-based; conditions: for CC50: read-out: LC50 (the source's name); procedure, shortened: as §1
SK-MEL-5 [7] = test: Growth inhibition of human SK-MEL-5 cells after 48 hrs by sulforhodamine B assay; assay type: functional, cell-based; conditions: for CC50: read-out: LC50 (the source's name); procedure, shortened: as §1
HL-60(TB) = test: Growth inhibition of human HL-60(TB) cells after 48 hrs by sulforhodamine B assay; assay type: functional, cell-based; conditions: HL-60, 48 h; for CC50: read-out: LC50 (the source's name)
Procedure, shortened: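 HL-60(TB) suspension cells in RPMI 1640 with 5% FBS receive five 10-fold or ½log drug dilutions from DMSO stock for 48 h at 37 °C, 5% CO2. Settled cells are TCA-fixed, SRB-stained and read at 515 nm against a time-zero plate. […] is solved from [(Ti−Tz)/(C−Tz)]×100 = 50.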

NCI-H322M = test: Cytotoxicity against human NCI-H322M cells assessed as cell growth at 10 uM after 48 hrs by sulforhodamine B assay; assay type: functional; conditions: read-out: Activity
UO-31 [8] = test: Cytotoxicity against human UO31 cells assessed as cell growth at 0.001 uM after 48 hrs by sulforhodamine B assay; assay type: functional; conditions: UO-31, 48 h, read-out: Activity
NCI/ADR-RES = test: Cytotoxicity against human NCI/ADR-RES cells assessed as cell growth at 100 nM after 48 hrs by sulforhodamine B assay; assay type: functional; conditions: read-out: Activity
MDA-MB-231 [9] = test: Cytotoxicity against human MDA-MB-231 cells assessed as cell growth at 1 uM after 48 hrs by sulforhodamine B assay; assay type: functional; conditions: MDA-MB-231, 48 h, read-out: Activity
SK-MEL-5 [10] = test: Cytotoxicity against human SK-MEL-5 cells assessed as cell growth at 0.01 uM after 48 hrs by sulforhodamine B assay; assay type: functional; conditions: SK-MEL-5, 48 h, read-out: Activity
OVCAR-5 = test: Cytotoxicity against human OVCAR5 cells assessed as cell growth at 100 nM after 48 hrs by sulforhodamine B assay; assay type: functional; conditions: OVCAR-5, 48 h, read-out: Activity
MDA-MB-231 [11] = test: Cytotoxicity against human MDA-MB-231 cells assessed as cell growth at 10 uM after 48 hrs by sulforhodamine B assay; assay type: functional; conditions: MDA-MB-231, 48 h, read-out: Activity
A498 = test: Cytotoxicity against human A498 cells assessed as cell growth at 0.001 uM after 48 hrs by sulforhodamine B assay; assay type: functional; conditions: A498, 48 h, read-out: Activity; procedure, shortened: as §2
SK-MEL-2 = test: Cytotoxicity against human SK-MEL-2 cells assessed as cell growth at 0.01 uM after 48 hrs by sulforhodamine B assay; assay type: functional; conditions: SK-MEL-2, 48 h, read-out: Activity
UO-31 [12] = test: Cytotoxicity against human UO31 cells assessed as cell growth at 10 uM after 48 hrs by sulforhodamine B assay; assay type: functional; conditions: UO-31, 48 h, read-out: Activity
KM12 = test: Cytotoxicity against human KM12 cells assessed as cell growth at 0.01 uM after 48 hrs by sulforhodamine B assay; assay type: functional; conditions: KM12, 48 h, read-out: Activity
SF-295 = test: Cytotoxicity against human SF295 cells assessed as cell growth at 0.01 uM after 48 hrs by sulforhodamine B assay; assay type: functional; conditions: SF-295, 48 h, read-out: Activity

`CC(=O)Nc1cccc(-c2ccc(-c3ccnc(NC(=O)Nc4cc(C(F)(F)F)cc(C(F)(F)F)c4)n3)cn2)c1.Cl` gave a growth at 0.01 µM (NCI-H460) of 93%, a growth at 0.1 µM (DU-145) of 102% and a GI50 (M14; Homo sapiens, M14, 48 h) of 1.83 µM. It also gave a TGI (M14; Homo sapiens, M14, 48 h) of 3.76 µM, an IC50 (M14; Homo sapiens, M14, 48 h, read-out: IC50) of 1.83 µM and a CC50 (M14; Homo sapiens, M14, 48 h) of 7.74 µM. The growth at 10 µM (EKVX [1]) was -7%, the growth at 0.001 µM (U-251) was 98% and the growth at 0.001 µM (UACC-257) was 94%. For the same compound, the growth at 10 µM (OVCAR-4 [2]) was -87%, the growth at 0.1 µM (OVCAR-4 [3]) was 61% and the growth at 1 µM (EKVX [4]) was -20%. The growth at 0.001 µM (UACC-62) was 93%, the growth at 1 µM (SK-MEL-5 [5]) was 100% and the growth at 10 µM (HCT-15) was -86%. It also gave a growth at 0.001 µM (COLO 205) of 103%, a growth at 0.01 µM (MDA-MB-468) of 86% and a growth at 1 µM (786-0) of 25%. For the same compound, the GI50 (OVCAR-4 [6]; Homo sapiens, OVCAR-4, 48 h) was 1.57 µM, the TGI (OVCAR-4 [6]; Homo sapiens, OVCAR-4, 48 h) was 11.1 µM and the IC50 (OVCAR-4 [6]; Homo sapiens, OVCAR-4, 48 h, read-out: IC50) was 1.57 µM. For the same compound, the CC50 (OVCAR-4 [6]; Homo sapiens, OVCAR-4, 48 h) was 39 µM, the GI50 (SK-MEL-5 [7]; Homo sapiens, SK-MEL-5, 48 h) was 1.35 µM and the TGI (SK-MEL-5 [7]; Homo sapiens, SK-MEL-5, 48 h) was 2.64 µM. It also gave an IC50 (SK-MEL-5 [7]; Homo sapiens, SK-MEL-5, 48 h, read-out: IC50) of 1.35 µM, a CC50 (SK-MEL-5 [7]; Homo sapiens, SK-MEL-5, 48 h) of 5.13 µM and a GI50 (HL-60(TB)) of 3.78 µM. For the same compound, the IC50 (HL-60(TB)) was 3.78 µM, the TGI (HL-60(TB)) was 96.1 µM and the CC50 (HL-60(TB)) was over 100 µM. The growth at 10 µM (NCI-H322M) was -62%, the growth at 0.001 µM (UO-31 [8]) was 90% and the growth at 0.1 µM (NCI/ADR-RES) was 93%. It also gave a growth at 1 µM (MDA-MB-231 [9]) of 30%, a growth at 0.01 µM (SK-MEL-5 [10]) of 91% and a growth at 0.1 µM (OVCAR-5) of 97%. It also gave a growth at 10 µM (MDA-MB-231 [11]) of -71%, a growth at 0.001 µM (A498) of 95% and a growth at 0.01 µM (SK-MEL-2) of 94%. It also gave a growth at 10 µM (UO-31 [12]) of -75%, a growth at 0.01 µM (KM12) of 99% and a growth at 0.01 µM (SF-295) of 94%.

For `CC(=O)c1ccccc1-c1ccc(-c2ccnc(NC(=O)Nc3cc(N4CCOCC4)cc(C(F)(F)F)c3)n2)cn1`, the growth at 0.01 µM (NCI-H460) was 110%, the growth at 0.1 µM (DU-145) was 77% and the TGI (M14; Homo sapiens, M14, 48 h) was over 100 µM. The CC50 (M14; Homo sapiens, M14, 48 h) was over 100 µM, the IC50 (M14; m14) was “Not Active” and the growth at 10 µM (EKVX [1]) was 74%. For the same compound, the growth at 0.001 µM (U-251) was 93%, the growth at 0.001 µM (UACC-257) was 89% and the growth at 10 µM (OVCAR-4 [2]) was 91%. It also gave a growth at 0.1 µM (OVCAR-4 [3]) of 92%, a growth at 1 µM (EKVX [4]) of 63% and a growth at 0.001 µM (UACC-62) of 94%. For the same compound, the growth at 1 µM (SK-MEL-5 [5]) was 33%, the growth at 10 µM (HCT-15) was 87% and the growth at 0.001 µM (COLO 205) was 109%. The growth at 0.01 µM (MDA-MB-468) was 105%, the growth at 1 µM (786-0) was 55% and the TGI (OVCAR-4 [6]; Homo sapiens, OVCAR-4, 48 h) was over 100 µM. The CC50 (OVCAR-4 [6]; Homo sapiens, OVCAR-4, 48 h) was over 100 µM, the IC50 (OVCAR-4 [6]; ovcar-4) was “Not Active” and the TGI (SK-MEL-5 [7]; Homo sapiens, SK-MEL-5, 48 h) was over 100 µM. For the same compound, the CC50 (SK-MEL-5 [7]; Homo sapiens, SK-MEL-5, 48 h) was over 100 µM, the IC50 (SK-MEL-5 [7]; sk-mel-5) was “Not Active” and the GI50 (HL-60(TB)) was over 100 µM. The IC50 (HL-60(TB)) was over 100 µM, the TGI (HL-60(TB)) was over 100 µM and the CC50 (HL-60(TB)) was over 100 µM. For the same compound, the growth at 10 µM (NCI-H322M) was 80%, the growth at 0.001 µM (UO-31 [8]) was 85% and the growth at 0.1 µM (NCI/ADR-RES) was 75%. It also gave a growth at 1 µM (MDA-MB-231 [9]) of 35%, a growth at 0.01 µM (SK-MEL-5 [10]) of 99% and a growth at 0.1 µM (OVCAR-5) of 91%. The growth at 10 µM (MDA-MB-231 [11]) was 56%, the growth at 0.001 µM (A498) was 85% and the growth at 0.01 µM (SK-MEL-2) was 105%. For the same compound, the growth at 10 µM (UO-31 [12]) was 86%, the growth at 0.01 µM (KM12) was 98% and the growth at 0.01 µM (SF-295) was 90%.
